Measured values reported in ChEMBL document CHEMBL1671761, “Preclinical characterization of BI 201335, a C-terminal carboxylic acid inhibitor of the hepatitis C virus NS3-NS4A protease” (Antimicrob Agents Chemother, 2010).

Legend:
Rattus norvegicus [1] = species: Rattus norvegicus; experiment: Inhibition of rat potassium channel-A at 10 uM
Caspase-5 (Homo sapiens) = Caspase-5 (Homo sapiens) (UniProt P51878); experiment: Inhibition of human caspase-5 at 10 uM
Hepatitis C virus [2] = experiment: Antiviral activity against HCV 2a infected in Huh7 cells assessed as inhibition of viral replication after 72 hrs by RT-PCR; assay type: functional, organism-based, Hepacivirus hominis; details: genotype 2a, Huh-7, 72 h
Procedure, shortened: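 Infectious JFH1 virus (cell culture-adapted, core K74T and NS5A C2441S) was produced by transfecting transcribed RNA into Huh-7.5 cells. Huh-7.5 cells (1×10^4/well, seeded 24 h before) were infected with virus plus a nine-concentration compound series in 0.5% DMSO for 72 h. HCV RNA was quantified by real-time RT-PCR. Mean ± SD, ≥3 experiments.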

[3] = molecular target: D(2) dopamine receptor (Homo sapiens) (UniProt P14416); experiment: Inhibition of human dopamine receptor 2s at 10 uM
Caspase-6 (Homo sapiens) = Caspase-6 (Homo sapiens) (UniProt P55212); experiment: Inhibition of human caspase-6 at 10 uM
[4] = molecular target: Neprilysin (Homo sapiens) (UniProt P08473); experiment: Inhibition of human neutral endopeptidase at 10 uM
[5] = Cmax in dog at 5 mg/kg, po; assay type: ADME, organism-based, Canis lupus familiaris; design: dose 5 mg/kg, route oral; details: in vivo
Procedure, shortened: (§1)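 Single oral dose of 5 mg/kg in 0.5% Methocel with 0.3% Tween 80 (10 ml/kg) to fasted male animals: Sprague-Dawley rats (275-300 g, overnight fast with 10% dextrose water), rhesus monkeys, beagle dogs. Rat blood from cannulated carotid at 0-8 h, pooled from 3 rats per time point; monkey/dog n=3. Plasma solid-phase extracted, LC-MS/MS at m/z 869.3; noncompartmental analysis.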

Caspase-8 (Homo sapiens) = Caspase-8 (Homo sapiens) (UniProt Q14790); experiment: Inhibition of human caspase-8 at 10 uM
[6] = molecular target: Small conductance calcium-activated potassium channel (Rattus norvegicus) (UniProt P70604+P70606+P70605); experiment: Inhibition of rat Small conductance calcium-activated potassium channel at 10 uM; assay type: protein assay
Rattus norvegicus [7] = species: Rattus norvegicus; experiment: Inhibition of rat 5-HT3 receptor at 10 uM
[8] = AUC in rat at 5 mg/kg, po; assay type: ADME, organism-based; design: dose 5 mg/kg, route oral; details: plasma; procedure, shortened: as §1
[9] = molecular target: Disintegrin and metalloproteinase domain-containing protein 17 (Homo sapiens) (UniProt P78536); experiment: Inhibition of human TACE at 10 uM
[10] = molecular target: Plasma kallikrein (Homo sapiens) (UniProt P03952); experiment: Inhibition of human kallikrein at 10 uM
Sequence of Plasma kallikrein (Homo sapiens) (P03952 20-390 limits assumed): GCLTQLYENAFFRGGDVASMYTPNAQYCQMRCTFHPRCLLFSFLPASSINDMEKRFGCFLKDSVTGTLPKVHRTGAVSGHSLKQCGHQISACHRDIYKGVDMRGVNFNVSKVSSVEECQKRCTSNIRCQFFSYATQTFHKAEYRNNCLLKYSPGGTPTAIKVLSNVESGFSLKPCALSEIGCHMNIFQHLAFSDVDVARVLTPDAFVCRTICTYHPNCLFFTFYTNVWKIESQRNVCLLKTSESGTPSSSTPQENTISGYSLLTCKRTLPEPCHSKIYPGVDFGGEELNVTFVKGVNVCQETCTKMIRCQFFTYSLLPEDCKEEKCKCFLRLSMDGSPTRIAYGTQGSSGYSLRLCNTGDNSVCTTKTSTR
Sequence of Plasma kallikrein (Homo sapiens) (P03952 391-638 limits assumed): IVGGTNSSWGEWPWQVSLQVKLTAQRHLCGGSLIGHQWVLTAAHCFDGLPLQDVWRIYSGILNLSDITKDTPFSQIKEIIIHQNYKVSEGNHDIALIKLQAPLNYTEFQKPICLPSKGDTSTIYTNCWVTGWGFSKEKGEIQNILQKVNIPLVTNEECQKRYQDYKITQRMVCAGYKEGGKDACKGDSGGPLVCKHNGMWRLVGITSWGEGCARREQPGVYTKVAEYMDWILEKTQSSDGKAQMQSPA

Trypsin (Homo sapiens) = Trypsin (Homo sapiens) (UniProt P07477+P07478+P35030); experiment: Inhibition of human trypsin at 10 uM; assay type: protein assay
[11] = molecular target: D(3) dopamine receptor (Homo sapiens) (UniProt P35462); experiment: Inhibition of human dopamine receptor 3 at 10 uM
Hepatitis C virus [12] = experiment: Antiviral activity against HCV 2a clone JFH1 infected in Huh7 cells assessed as inhibition of viral replication after 72 hrs by RT-PCR; assay type: functional, organism-based, Hepacivirus hominis; details: genotype 2a clone JFH1, Huh-7, 72 h
Procedure, shortened: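 Genotype 2a replicon (Huh-7 cells carrying an unadapted JFH-1 NS3-NS5B subgenomic replicon) was kept with 0.25 mg/ml G418 and plated at 10,000 cells/well without G418. Next day, serial dilutions in DMEM/10% FBS/0.5% DMSO were added for 72 h. Replicon RNA was measured by TaqMan RT-PCR and normalized to total RNA. Mean ± SD, ≥3 experiments.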

[13] = molecular target: Sodium-dependent noradrenaline transporter (Homo sapiens) (UniProt P23975); experiment: Inhibition of human norepinephrine transporter at 10 uM
Sequence of Sodium-dependent noradrenaline transporter (Homo sapiens) (P23975 whole entry): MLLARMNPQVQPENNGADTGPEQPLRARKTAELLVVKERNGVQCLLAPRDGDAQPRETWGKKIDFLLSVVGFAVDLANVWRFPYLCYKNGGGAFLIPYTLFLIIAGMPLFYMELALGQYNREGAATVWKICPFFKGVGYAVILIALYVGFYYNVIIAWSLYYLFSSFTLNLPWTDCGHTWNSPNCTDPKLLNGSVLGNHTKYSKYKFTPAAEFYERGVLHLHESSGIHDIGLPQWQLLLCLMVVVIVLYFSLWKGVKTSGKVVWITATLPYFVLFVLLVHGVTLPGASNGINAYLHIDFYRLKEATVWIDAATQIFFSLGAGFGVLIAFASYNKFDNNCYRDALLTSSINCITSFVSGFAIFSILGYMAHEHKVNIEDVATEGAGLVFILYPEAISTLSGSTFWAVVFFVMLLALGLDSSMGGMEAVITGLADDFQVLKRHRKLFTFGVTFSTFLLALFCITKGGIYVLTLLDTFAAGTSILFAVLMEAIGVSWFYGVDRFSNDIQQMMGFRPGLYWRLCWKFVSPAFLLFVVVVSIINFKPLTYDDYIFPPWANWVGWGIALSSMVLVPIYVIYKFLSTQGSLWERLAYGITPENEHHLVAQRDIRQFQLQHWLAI

[14] = AUC in dog at 5 mg/kg, po; assay type: ADME, organism-based, Canis lupus familiaris; design: dose 5 mg/kg, route oral; details: plasma; procedure, shortened: as §1
Homo sapiens [15] = species: Homo sapiens; experiment: Inhibition of human dopamine receptor 4.2 at 10 uM
Caspase-9 (Homo sapiens) = Caspase-9 (Homo sapiens) (UniProt P55211); experiment: Inhibition of human caspase-9 at 10 uM
Rattus norvegicus [16] = species: Rattus norvegicus; experiment: Inhibition of rat GABA-A receptor, benzodiazepine central at 10 uM
[17] = molecular target: Matrilysin (Homo sapiens) (UniProt P09237); experiment: Inhibition of human MMP-7 at 10 uM
Homo sapiens [18] = species: Homo sapiens; experiment: Inhibition of human tryptase at 10 uM
[19] = Tmax in rat at 5 mg/kg, po; assay type: ADME, organism-based; design: dose 5 mg/kg, route oral; details: in vivo
Procedure, shortened: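 Male Sprague-Dawley rats (275-300 g), fasted overnight with 10% dextrose water. Single oral dose in 0.5% Methocel/0.3% Tween 80 at 10 ml/kg. Carotid-cannula blood taken 0-8 h, with plasma from 3 rats pooled per time point. Solid-phase extraction, then LC-MS/MS at m/z 869.3 (LOQ 10 nM). Noncompartmental analysis.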

[20] = molecular target: Acetylcholinesterase (Homo sapiens) (UniProt P22303); experiment: Inhibition of human acetylcholinesterase at 10 uM
[21] = Mean retention time in monkey at 5 mg/kg, po; assay type: ADME, organism-based, Macaca mulatta; design: dose 5 mg/kg, route oral; details: rhesus monkey, in vivo
Procedure, shortened: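 Fasted male rhesus monkeys (3.0-4.8 kg) given a single oral dose in 0.5% Methocel/0.3% Tween 80. Plasma taken by solid-phase extraction and measured by LC-MS/MS at m/z 869.3 (LOQ 10 nM). Noncompartmental analysis. Mean ± SE for three males.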

Cathepsin B = Cathepsin B (Homo sapiens, UniProt P07858); experiment: Inhibition of human cathepsin B at 10 uM
[22] = Mean retention time in dog at 5 mg/kg, po; assay type: ADME, organism-based, Canis lupus familiaris; design: dose 5 mg/kg, route oral; details: in vivo
Procedure, shortened: (§2)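 Fasted male beagle dogs (9.8-13.8 kg) given a single oral dose in 0.5% Methocel/0.3% Tween 80. Plasma taken by solid-phase extraction and measured by LC-MS/MS at m/z 869.3 (LOQ 50 nM). Noncompartmental analysis. Mean ± SE for three males.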

[23] = molecular target: Inositol 1,4,5-trisphosphate-gated calcium channel ITPR1 (Rattus norvegicus) (UniProt P29994); experiment: Inhibition of rat IP3 receptor at 10 uM
Sequence of Inositol 1,4,5-trisphosphate-gated calcium channel ITPR1 (Rattus norvegicus) (P29994 whole entry, looked up): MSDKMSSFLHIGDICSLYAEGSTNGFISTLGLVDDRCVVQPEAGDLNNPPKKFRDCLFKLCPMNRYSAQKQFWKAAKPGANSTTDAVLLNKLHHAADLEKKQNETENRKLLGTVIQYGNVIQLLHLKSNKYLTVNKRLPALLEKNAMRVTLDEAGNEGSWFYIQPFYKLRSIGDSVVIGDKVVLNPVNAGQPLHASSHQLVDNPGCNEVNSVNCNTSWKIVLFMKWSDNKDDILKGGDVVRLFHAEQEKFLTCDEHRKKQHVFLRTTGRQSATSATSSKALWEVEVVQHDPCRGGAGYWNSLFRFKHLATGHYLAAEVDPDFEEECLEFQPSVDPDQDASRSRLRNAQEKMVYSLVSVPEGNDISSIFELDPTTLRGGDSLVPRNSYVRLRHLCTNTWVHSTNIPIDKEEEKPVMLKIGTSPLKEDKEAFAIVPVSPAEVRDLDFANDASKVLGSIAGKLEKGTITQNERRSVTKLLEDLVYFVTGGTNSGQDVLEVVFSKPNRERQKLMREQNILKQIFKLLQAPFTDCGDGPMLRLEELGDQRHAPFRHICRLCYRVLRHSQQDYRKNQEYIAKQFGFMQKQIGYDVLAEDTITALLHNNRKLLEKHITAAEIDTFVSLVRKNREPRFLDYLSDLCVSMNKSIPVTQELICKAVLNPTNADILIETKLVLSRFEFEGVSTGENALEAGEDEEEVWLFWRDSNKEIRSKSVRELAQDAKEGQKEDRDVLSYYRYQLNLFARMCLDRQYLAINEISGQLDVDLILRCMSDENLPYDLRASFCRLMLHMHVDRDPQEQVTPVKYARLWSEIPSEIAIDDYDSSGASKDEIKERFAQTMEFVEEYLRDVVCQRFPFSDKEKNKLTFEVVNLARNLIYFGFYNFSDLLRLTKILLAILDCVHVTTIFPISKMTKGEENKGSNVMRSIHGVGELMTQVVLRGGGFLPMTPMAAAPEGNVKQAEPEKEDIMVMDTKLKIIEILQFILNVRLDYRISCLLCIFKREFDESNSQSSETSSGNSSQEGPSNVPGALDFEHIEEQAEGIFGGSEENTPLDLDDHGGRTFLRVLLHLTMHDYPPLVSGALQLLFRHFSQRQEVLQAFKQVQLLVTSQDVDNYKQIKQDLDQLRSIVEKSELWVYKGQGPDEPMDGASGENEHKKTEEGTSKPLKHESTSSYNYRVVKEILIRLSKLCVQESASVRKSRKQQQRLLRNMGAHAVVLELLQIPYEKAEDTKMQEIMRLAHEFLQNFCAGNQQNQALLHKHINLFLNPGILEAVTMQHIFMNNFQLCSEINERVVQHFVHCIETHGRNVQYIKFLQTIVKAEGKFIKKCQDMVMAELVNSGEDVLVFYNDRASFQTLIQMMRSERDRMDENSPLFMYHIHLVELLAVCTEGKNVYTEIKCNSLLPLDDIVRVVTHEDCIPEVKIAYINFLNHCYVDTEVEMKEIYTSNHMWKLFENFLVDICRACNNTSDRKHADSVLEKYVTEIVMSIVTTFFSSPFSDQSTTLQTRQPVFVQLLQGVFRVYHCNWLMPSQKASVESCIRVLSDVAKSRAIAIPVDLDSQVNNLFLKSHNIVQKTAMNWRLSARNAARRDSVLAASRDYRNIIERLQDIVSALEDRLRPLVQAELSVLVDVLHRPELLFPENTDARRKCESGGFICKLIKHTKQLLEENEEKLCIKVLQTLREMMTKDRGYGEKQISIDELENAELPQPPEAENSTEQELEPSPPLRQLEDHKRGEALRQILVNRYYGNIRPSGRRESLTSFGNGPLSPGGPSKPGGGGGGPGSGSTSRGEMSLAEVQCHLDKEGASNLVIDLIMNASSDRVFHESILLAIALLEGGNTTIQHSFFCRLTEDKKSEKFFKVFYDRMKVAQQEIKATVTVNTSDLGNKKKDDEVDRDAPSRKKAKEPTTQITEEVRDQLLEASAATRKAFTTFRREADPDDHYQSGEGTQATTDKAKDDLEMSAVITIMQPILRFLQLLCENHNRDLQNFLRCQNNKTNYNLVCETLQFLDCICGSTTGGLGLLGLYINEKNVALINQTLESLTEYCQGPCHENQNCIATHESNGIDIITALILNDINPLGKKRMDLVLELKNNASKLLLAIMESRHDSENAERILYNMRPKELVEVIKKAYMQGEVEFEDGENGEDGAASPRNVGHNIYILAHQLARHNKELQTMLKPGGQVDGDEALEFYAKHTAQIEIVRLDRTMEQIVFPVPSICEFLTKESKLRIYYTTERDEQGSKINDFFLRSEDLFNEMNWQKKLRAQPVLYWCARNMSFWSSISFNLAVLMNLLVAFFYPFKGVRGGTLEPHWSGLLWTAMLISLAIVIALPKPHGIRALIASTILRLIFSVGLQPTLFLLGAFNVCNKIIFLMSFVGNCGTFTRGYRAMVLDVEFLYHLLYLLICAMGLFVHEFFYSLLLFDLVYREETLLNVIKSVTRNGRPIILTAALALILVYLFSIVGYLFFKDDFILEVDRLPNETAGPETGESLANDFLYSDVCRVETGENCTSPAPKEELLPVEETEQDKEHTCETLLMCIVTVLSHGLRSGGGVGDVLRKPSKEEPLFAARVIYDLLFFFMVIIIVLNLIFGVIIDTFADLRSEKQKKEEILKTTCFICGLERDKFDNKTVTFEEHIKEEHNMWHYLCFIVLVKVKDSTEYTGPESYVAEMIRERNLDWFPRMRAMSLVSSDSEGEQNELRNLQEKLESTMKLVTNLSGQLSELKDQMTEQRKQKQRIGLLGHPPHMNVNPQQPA

[24] = molecular target: 5-hydroxytryptamine receptor 6 (Homo sapiens) (UniProt P50406); experiment: Inhibition of human 5-HT6 receptor at 10 uM
Rattus norvegicus [25] = species: Rattus norvegicus; experiment: Inhibition of rat potassium channel-V at 10 uM
Rattus norvegicus [26] = species: Rattus norvegicus; experiment: Inhibition of rat GABA B receptor at 10 uM
[27] = Tmax in dog at 5 mg/kg, po; assay type: ADME, organism-based, Canis lupus familiaris; design: dose 5 mg/kg, route oral; details: in vivo; procedure, shortened: as §2
Huh-7 = experiment: Cytotoxicity activity against human HuH7 cells by MTT assay; assay type: functional
Procedure, shortened: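 MTT assay in proliferating Huh-7 cells exposed 72 h to serial inhibitor dilutions; formazan read at 570 nm. CC50 taken from percent inhibition.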

[28] = molecular target: Nitric oxide synthase 3 (Rattus norvegicus) (UniProt Q62600); experiment: Inhibition of rat cNOS at 10 uM
[29] = molecular target: D(1B) dopamine receptor (Homo sapiens) (UniProt P21918); experiment: Inhibition of human dopamine receptor 5 at 10 uM
Sequence of D(1B) dopamine receptor (Homo sapiens) (P21918 whole entry): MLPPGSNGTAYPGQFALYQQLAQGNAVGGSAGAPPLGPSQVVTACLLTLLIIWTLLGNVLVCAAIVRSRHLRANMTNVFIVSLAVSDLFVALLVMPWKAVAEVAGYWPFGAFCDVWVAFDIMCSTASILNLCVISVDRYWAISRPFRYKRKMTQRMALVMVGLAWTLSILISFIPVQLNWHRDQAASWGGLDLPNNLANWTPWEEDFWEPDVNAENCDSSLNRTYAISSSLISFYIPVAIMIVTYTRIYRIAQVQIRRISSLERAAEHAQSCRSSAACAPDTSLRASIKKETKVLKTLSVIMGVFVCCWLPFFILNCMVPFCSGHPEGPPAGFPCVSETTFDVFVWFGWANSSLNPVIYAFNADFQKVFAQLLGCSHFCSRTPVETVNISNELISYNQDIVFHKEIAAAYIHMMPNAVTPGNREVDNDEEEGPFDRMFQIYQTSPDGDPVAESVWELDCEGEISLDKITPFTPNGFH

[30] = molecular target: Matrix metalloproteinase-14 (Homo sapiens) (UniProt P50281); experiment: Inhibition of human MMP-14 at 10 uM
[31] = molecular target: D(1A) dopamine receptor (Homo sapiens) (UniProt P21728); experiment: Inhibition of human dopamine receptor 1 at 10 uM
[32] = molecular target: Coagulation factor X (Homo sapiens) (UniProt P00742); experiment: Inhibition of human factor 10a at 10 uM
Sequence of Coagulation factor X (Homo sapiens) (P00742 41-179 limits assumed): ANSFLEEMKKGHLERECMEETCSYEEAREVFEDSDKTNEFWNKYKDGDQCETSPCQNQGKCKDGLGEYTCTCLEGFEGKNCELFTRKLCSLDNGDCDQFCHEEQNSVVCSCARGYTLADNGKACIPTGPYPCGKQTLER
Sequence of Coagulation factor X (Homo sapiens) (P00742 235-488 limits assumed): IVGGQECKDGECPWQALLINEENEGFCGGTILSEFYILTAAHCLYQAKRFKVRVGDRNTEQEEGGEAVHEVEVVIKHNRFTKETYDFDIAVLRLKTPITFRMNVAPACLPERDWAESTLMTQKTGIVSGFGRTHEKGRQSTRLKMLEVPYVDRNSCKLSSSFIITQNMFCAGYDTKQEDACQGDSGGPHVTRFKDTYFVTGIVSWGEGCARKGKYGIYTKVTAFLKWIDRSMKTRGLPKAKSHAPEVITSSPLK

With `C=C[C@@H]1C[C@]1(NC(=O)[C@@H]1C[C@@H](Oc2cc(-c3csc(NC(=O)C(C)C)n3)nc3c(Br)c(OC)ccc23)CN1C(=O)[C@@H](NC(=O)OC1CCCC1)C(C)(C)C)C(=O)O` the inhibition (Rattus norvegicus [1]) was 10%, the inhibition (Caspase-5 (Homo sapiens)) was 24% and the EC50 (Hepatitis C virus [2]) was 43 nM. It also gave an inhibition [3] of 10%, an inhibition (Caspase-6 (Homo sapiens)) of 28% and an inhibition [4] of 3%. It also gave a Cmax [5] of 3.8 µM, an inhibition (Caspase-8 (Homo sapiens)) of 5% and an inhibition [6] of 2%. It also gave an inhibition (Rattus norvegicus [7]) of 7%, an AUC [8] of 1.55 µM·h and an inhibition [9] of 77%. It also gave an inhibition [10] of 0%, an inhibition (Trypsin (Homo sapiens)) of 2% and an inhibition [11] of 4%. The EC50 (Hepatitis C virus [12]) was 50 nM, the inhibition [13] was 20% and the AUC [14] was 13 µM·h. For the same compound, the inhibition (Homo sapiens [15]) was 58%, the inhibition (Caspase-9 (Homo sapiens)) was 23% and the inhibition (Rattus norvegicus [16]) was 12%. The inhibition [17] was 6%, the inhibition (Homo sapiens [18]) was 5% and the Tmax [19] was 1.5 h. For the same compound, the inhibition [20] was 20%, the MRT [21] was 2.6 h and the inhibition (Cathepsin B) was 22%. For the same compound, the MRT [22] was 3.7 h, the inhibition [23] was 0% and the inhibition [24] was 22%. It also gave an inhibition (Rattus norvegicus [25]) of 7%, an inhibition (Rattus norvegicus [26]) of 9% and a Tmax [27] of 0.83 h. The CC50 (Huh-7) was 30000 nM, the inhibition [28] was 7% and the inhibition [29] was 11%. It also gave an inhibition [30] of 3%, an inhibition [31] of 14% and an inhibition [32] of 5%.
